Results: ChEMBL document CHEMBL1122071, “Avermectin acyl derivatives with anthelmintic activity” (1982)

Assays:
Format in all cases: functional
[1] = system: Trichostrongylus colubriformis; test: Minimal dose necessary to eliminate > 83% of Trichostrongylus colubriformis infection in gerbils
[2] = system: Cooperia oncophora; test: Anthelmintic efficacy against adult Cooperia oncopphora (C.o) in sheep at dose of 0.25 mg/kg administered orally; details: route oral
Method in brief: (§1)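 Lambs experimentally infected with mixed gastrointestinal nematodes (H. contortus, O. circumcincta, T. axei, T. colubriformis, C. oncophora, Oe. columbianum) were dosed orally, 1–3 sheep per dose. An untreated infected group of 6 was included, with worm burdens given as the geometric mean number of worms per lamb. Efficacy was scored against adult and, where listed, EL4 stages.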

[3] = system: Oesophagostomum columbianum; test: Anthelmintic efficacy against Oseophagostomum columbianum (Oe. c) in sheep at dose of 0.25 mg/kg administered orally; details: route oral; method in brief: as §1
[4] = system: Trichostrongylus axei; test: Anthelmintic efficacy against Trichostrongylus axei (T.a) in sheep at dose of 0.25 mg/kg administered orally; details: route oral; method in brief: as §1
[5] = system: Trichostrongylus colubriformis; test: Anthelmintic efficacy against Trichostrongylus colubriformis (T.c) in sheep at dose of 0.25 mg/kg administered orally; details: route oral; method in brief: as §1
[6] = system: Haemonchus contortus; test: Anthelmintic efficacy against adult Haemonchus contortus (H.c) in sheep at dose of 0.25 mg/kg administered orally; details: route oral; method in brief: as §1
[7] = system: Teladorsagia circumcincta; test: Anthelmintic efficacy against adult Ostertagia circumcincta (O. c) in sheep at dose of 0.25 mg/kg administered orally; details: route oral; method in brief: as §1

SMILES | Dose [1] [mg/kg] | other results
CC[C@H](C)[C@H]1O[C@]2(C=C[C@@H]1C)C[C@@H]1C[C@@H](C/C=C(\C)[C@@H](O[C@H]3C[C@@H](OC)[C@@H](O[C@H]4C[C@@H](OC)[C@@H](OC(N)=O)[C@H](C)O4)[C@H](C)O3)[C@@H](C)/C=C/C=C3\CO[C@@H]4[C@H](O)C(C)=C[C@@H](C(=O)O1)[C@]34O)O2 | 0.025 | 
CC[C@H](C)[C@H]1O[C@]2(CC(O)[C@@H]1C)C[C@@H]1C[C@@H](C/C=C(\C)[C@@H](OC3CC(OC)C(OC4CC(OC)C(O)C(C)O4)C(C)O3)[C@@H](C)/C=C/C=C3\CO[C@@H]4[C@H](O)C(C)=C[C@@H](C(=O)O1)[C@]34O)O2 (stereo partly drawn) [AVERMECTIN B2A] | 0.0125 | 
CC[C@H](C)[C@H]1O[C@]2(C=C[C@@H]1C)C[C@@H]1C[C@@H](C/C=C(\C)[C@@H](O[C@H]3C[C@@H](OC)[C@@H](O[C@H]4C[C@@H](OC)[C@@H](O[Si](C)(C)C(C)(C)C)[C@H](C)O4)[C@H](C)O3)[C@@H](C)/C=C/C=C3\CO[C@@H]4[C@H](O[Si](C)(C)C(C)(C)C)C(C)=C[C@@H](C(=O)O1)[C@]34O)O2 | >2.5 | 
CC[C@H](C)[C@H]1O[C@]2(CC(O)[C@@H]1C)C[C@@H]1C[C@@H](C/C=C(\C)[C@@H](OC3CC(OC)C(OC4CC(OC)C(OC(C)=O)C(C)O4)C(C)O3)[C@@H](C)/C=C/C=C3\CO[C@@H]4[C@H](OC)C(C)=C[C@@H](C(=O)O1)[C@]34O)O2 (stereo partly drawn) | 0.06 | Efficacy [2]: >90%; Efficacy [3]: >90%; Efficacy [4]: >90%; Efficacy [5]: >90%; Efficacy [6]: >90%; Efficacy [7]: >90%
CC[C@H](C)[C@H]1O[C@]2(CC(OC(C)=O)[C@@H]1C)C[C@@H]1C[C@@H](C/C=C(\C)[C@@H](OC3CC(OC)C(OC4CC(OC)C(OC(C)=O)C(C)O4)C(C)O3)[C@@H](C)/C=C/C=C3\CO[C@@H]4[C@H](OC(C)=O)C(C)=C[C@@H](C(=O)O1)[C@]34O)O2 (stereo partly drawn) | 0.5 | 
CC[C@H](C)[C@H]1O[C@]2(C=C[C@@H]1C)C[C@@H]1C[C@@H](C/C=C(\C)[C@@H](O[C@H]3C[C@@H](OC)[C@@H](O[C@H]4C[C@@H](OC)[C@@H](OC(=O)CNC(C)=O)[C@H](C)O4)[C@H](C)O3)[C@@H](C)/C=C/C=C3\CO[C@@H]4[C@H](O)C(C)=C[C@@H](C(=O)O1)[C@]34O)O2 | 0.025 | 
CC[C@H](C)[C@H]1O[C@]2(C=C[C@@H]1C)C[C@@H]1C[C@@H](C/C=C(\C)[C@@H](O[C@H]3C[C@@H](OC)[C@@H](O[C@H]4C[C@@H](OC)[C@@H](OC(=O)C(C)(C)C)[C@H](C)O4)[C@H](C)O3)[C@@H](C)/C=C/C=C3\CO[C@@H]4[C@H](O)C(C)=C[C@@H](C(=O)O1)[C@]34O)O2 | 0.5 | 
